Measured values as given in article PMC12398596 (Nature Communications, 2025).
One block for each compound: values may come before it.

How the values were obtained:
fAβ42 [1] = molecular target: T1, fAβ42 (Homo sapiens, UniProt P05067); test: PICUP-Western blot of fAβ42, antibody 4G8; format: biochemical; details: fAβ42 20 μM, 37 °C, P2CSKn result at 0.5 eq. (10 μM)
fFITC-Aβ42 = test: LSCM re-assembly of fFITC-Aβ42 plaques; format: biochemical; details: fFITC-Aβ42 5.0 μM, compound 25 μM, PBS
sAβ42 [2] = test: Dynamic light scattering, sAβ42 with compounds; format: physicochemical; details: PBS; for shift of sAβ42 particle size to single range around 100 nm: sAβ42 + compound
TLR2, BV2 cells = test: Phagocytosis of FITC-Aβ42 forms in TLR2-WT; format: cell-based, mouse; details: 0.5 μM, 30 min; for uptake in TLR2-knockdown BV2 cells: TLR2-siRNA; for uptake in BV2-NC cells: null-siRNA control
BV2 cells [3] = test: Degradation of FITC-Aβ42 forms in BV2 cells; format: cell-based, mouse; details: for degradation of intracellular FITC-Aβ42: 0.5 μM FITC-Aβ42 forms, 180 min then washed
sAβ42 [4] = test: Tyndall effect of sAβ42 with compounds; format: physicochemical; details: PBS; for Tyndall effect of sAβ42 on addition of compound: imaged immediately after mixing; for Tyndall effect of compound itself (self-aggregation): compound alone
Msr1 mRNA in BV2 cells = test: Msr1 mRNA in BV2 cells, rt-qPCR; format: cell-based, mouse; details: for expression of Msr1 mRNA, TLR agonists (in words): LPS 1.0 μg/mL, Pam2CSK4 1.0 μM, zymosan A 50 μg/mL, flagellin 200 nM
Marco mRNA in BV2 cells = test: Marco mRNA in BV2 cells, rt-qPCR; format: cell-based, mouse; details: for expression of Marco mRNA, TLR agonists (in words): LPS 1.0 μg/mL, Pam2CSK4 1.0 μM, flagellin 200 nM
Mrc1 mRNA in BV2 cells = test: Mrc1 mRNA in BV2 cells, rt-qPCR; format: cell-based, mouse; details: for expression of Mrc1 mRNA, TLR agonists (in words): LPS 1.0 μg/mL, Pam3CSK4 1.0 μM, Pam2CSK4 1.0 μM, zymosan A 50 μg/mL
caspase-3 = test: Cleaved caspase-3 in BV2 cells, Western blot; format: cell-based, mouse; details: sAβ42, fAβ42 0.5 μM; hPAβ42 1.0 μM P2CSKn + 0.5 μM sAβ42; 12 h
BV2 cells [5] = test: RNA-seq of BV2 cells; format: cell-based, mouse
BV2 cells [6] = test: Phagocytosis of fluorescent microsphere in BV2 cells, flow cytometry; format: cell-based, mouse; details: fAβ42 0.5 μM
fAβ42 [7] = molecular target: T1, fAβ42; test: Dynamic light scattering, fAβ42 with P2CSKn, time-dependent; format: physicochemical
BV2 cells [8] = test: Colocalization of P2CSKn-pretreated sFITC-Aβ42 with LysoTracker Red in BV2 cells; format: cell-based, mouse; details: chloroquine 10 μM, 1 h pretreatment
Aβ plaque [9] = test: Local hippocampus injection, Aβ plaque by Thioflavin S, APP/PS1 mice; format: in vivo, APP/PS1 transgenic mice; details: 9-month-old APP/PS1, hippocampus, 100 μM 300 nL, 5 d, mean ± SD
Outline: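 APP/PS1 mice (9 or 16 months) under pentobarbital (50 mg/kg) received stereotaxic injections of test compound (100 μM, 300 nL saline, with Alexa Fluor 594) into right dorsal hippocampus (AP −2.2, ML +1.5, DV −1.9 mm) and reference into left. Meloxicam 5.0 mg/kg s.c. given pre-surgery and every 12 h for 3 days. Perfusion-fixed at 5 or 10 days, DAPI-counterstained. INJ/ADJ ratios compared between hemispheres.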

fAβ42 [10] = molecular target: T1, fAβ42; test: ThT fluorescence kinetics of preformed fAβ42; format: biochemical; details: sAβ42 10 μM, 37 °C
Iba1 = test: Local cortex injection, Iba1, APP/PS1 mice; format: in vivo, APP/PS1 transgenic mice; details: 13-month-old APP/PS1, cortex, 100 μM 300 nL, 5 d, mean ± SD
Outline: (§1)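 13-month APP/PS1 mice (C57BL/6 background) under sodium pentobarbital (50 mg/kg) received a unilateral stereotaxic cortical injection (AP +1.0, ML ±1.0, DV −1.0) of compound or reference (100 μM, 300 nL saline, with Hoechst 33342) at 50 nL/min. Perfusion-fixed (PBS, 4% PFA) at 2 or 5 days and sections immunostained. Ratio = signal at injection zone (>80% max dye) over adjacent zone (>200 μm away, <10% dye); 50 μm around needle track excluded.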

BV2 cells [11] = test: Normal vs treat & wash phagocytosis of sFITC-Aβ42 in BV2 cells; format: cell-based, mouse; details: mean ± SD, n = 3
Aβ plaque [12] = test: Local cortex injection, Aβ plaque by Thioflavin S, APP/PS1 mice; format: in vivo, APP/PS1 transgenic mice; details: 13-month-old APP/PS1, cortex, 100 μM 300 nL, 5 d, mean ± SD
Outline: as §1

BV2 cells [13] = test: Phagocytosis of sFITC-Aβ42 in BV2 cells, flow cytometry; format: cell-based, mouse; details: sFITC-Aβ42 0.5 μM, 2 eq., 180 min, mean ± SD, n = 3
MARCO = MARCO protein in BV2 cells, Western blot; format: cell-based, mouse; details: P2CSKn or Pam2CSK4 1.0 μM, 12 h
BV2 cells [14] = test: Treat & wash phagocytosis of fFITC-Aβ42 in BV2 cells; format: cell-based, mouse
Aβ plaque [15] = test: Local cortex injection, Aβ by antibody OC, APP/PS1 mice; format: in vivo, APP/PS1 transgenic mice; details: 13-month-old APP/PS1, cortex, 100 μM 300 nL, 5 d, mean ± SD
Outline: as §1

NLRP3 = NLRP3 protein in BV2 cells, Western blot; format: cell-based, mouse; details: 1.0 μM, 12 h
MSR1 = MSR1 protein in BV2 cells, Western blot; format: cell-based, mouse; details: P2CSKn or Pam2CSK4 1.0 μM, 12 h
BV2 cells [16] = test: Phagocytosis of fFITC-Aβ42 in BV2 cells, flow cytometry; format: cell-based, mouse; details: fFITC-Aβ42 0.5 μM, 8 eq., 180 min, mean ± SD, n = 3
TLR2 = test: Cellular colocalization of FITC-Aβ42/RhoB-P2CSKn/TLR2, LSCM; format: cell-based, mouse; details: RhoB-P2CSKn 1.0 μM, sFITC-Aβ42 0.5 μM, 1 h
primary microglia = test: Phagocytosis of sFITC-Aβ42 in primary microglia, flow cytometry; format: cell-based, mouse
[17] = equimolar P2CSKn + fAβ42 (20 μM), whole sample, initial
[18] = fAβ42 only 20 μM, whole sample, 18.5 h
[19] = fAβ42 only 20 μM, whole sample, initial
[20] = fAβ42 only, supernatant, 18.5 h
[21] = 1.0 μM, 12 h, in the absence or presence of Aβ42 species

oligomer alteration in fAβ42 (fAβ42 [1]): not observed
shift of sAβ42 particle size to single range around 100 nm (sAβ42 [2]): did not occur
Compound: KLVFFn
co-location with / reshaping of FITC-Aβ42 plaque (fFITC-Aβ42): did not occur

Compound: fFITC-Aβ42: pre-formed fibrillar FITC-Aβ42
uptake in TLR2-knockdown BV2 cells (TLR2, BV2 cells): 12.8%
uptake in BV2-NC cells (TLR2, BV2 cells): ~ 39.2%
degradation of intracellular FITC-Aβ42 (BV2 cells [3]): efficiently degraded

Tyndall effect of sAβ42 on addition of compound (sAβ42 [4]): didn’t facilitate that of sAβ42
Tyndall effect of compound itself (self-aggregation) (sAβ42 [4]): significant Tyndall effect
Compound: Pam2KTK4-ahx-KLVFF-nal [P2KTKn]

Tyndall effect of sAβ42 on addition of compound (sAβ42 [4]): didn’t facilitate that of sAβ42
Tyndall effect of compound itself (self-aggregation) (sAβ42 [4]): significant Tyndall effect
Compound: Pam3CSK4-ahx-KLVFF-nal [P3CSKn]

Compound: Flagellin
expression of Msr1 mRNA, TLR agonists (in words) (Msr1 mRNA in BV2 cells): failed to upregulate
expression of Marco mRNA, TLR agonists (in words) (Marco mRNA in BV2 cells): failed to upregulate

Compound: Zymosan A
expression of Msr1 mRNA, TLR agonists (in words) (Msr1 mRNA in BV2 cells): substantially upregulated
expression of Mrc1 mRNA, TLR agonists (in words) (Mrc1 mRNA in BV2 cells): significantly attenuated

Compound: fAβ42: pre-formed fibrillar Aβ42
apoptosis of BV2 cells, cleaved caspase-3 (caspase-3): significant apoptosis
expression of Msr1 mRNA (in words) (Msr1 mRNA in BV2 cells; fAβ42 0.5 μM, after 30 min): significantly suppressed
phagosome-related genes, RNA-seq (BV2 cells [5]; fAβ42 0.5 μM, BV2, 12 h): significantly donwregulated
–log2(FC) of Msr1, Marco and Mrc1 (BV2 cells [5]; fAβ42 0.5 μM, BV2, 12 h): > 1
Tlr2, Tlr4 or Tlr5 expression (BV2 cells [5]; fAβ42 treatment, RNA-seq): not significantly affected
uptake of fluorescent microsphere (in words) (BV2 cells [6]): time-dependently decreased
expression of Marco mRNA (in words) (Marco mRNA in BV2 cells; fAβ42 0.5 μM, after 60 min): significantly suppressed
hydrodynamic diameter, bimodal range (fAβ42 [7]; equimolar P2CSKn + fAβ42 (20 μM), whole sample, 0.5 h): 40–900 nm
hydrodynamic diameter, population 2 (fAβ42 [7]; [17]): ~700 nm
hydrodynamic diameter, population 3 (fAβ42 [7]; [17]): ~9000 nm
hydrodynamic diameter, population 1 (fAβ42 [7]; [18]): around 16 nm
hydrodynamic diameter, population 2 (fAβ42 [7]; [18]): ~136 nm
hydrodynamic diameter, population 3 (dominant) (fAβ42 [7]; [18]): ~6000 nm
hydrodynamic diameter, population 1 (fAβ42 [7]; [19]): about 40 nm
hydrodynamic diameter, population 2 (fAβ42 [7]; [19]): ~700 nm
hydrodynamic diameter, population 3 (fAβ42 [7]; [19]): ~6000 nm
hydrodynamic diameter, species 1 (fAβ42 [7]; [20]): around 107 nm
hydrodynamic diameter, species 2 (fAβ42 [7]; [20]): ~717 nm
hydrodynamic diameter, monomodal range (fAβ42 [7]; fAβ42 only, supernatant, until 4.5 h): 40–85 nm
expression of Mrc1 mRNA (in words) (Mrc1 mRNA in BV2 cells; fAβ42 0.5 μM, after 30 min): significantly suppressed

Compound: CCN(CC)CCCC(C)Nc1ccnc2cc(Cl)ccc12 (stereo not shown) [chloroquine]
degradation of intracellular FITC-Aβ42, effect of inhibitor (BV2 cells [3]; chloroquine pretreatment 10 μM, 1 h): almost completely abolished
lysosome amount and level of phagocytosis of hybrid aggregates (BV2 cells [8]): significantly reduced

Compound: Pam-KCKSKVFLKFK-ahx-nal [RP]
INJ/ADJ TS (Aβ plaque [9]): 1.12 ± 1.04

lag time of β-sheet formation (fAβ42 [10]): 6.5 h
Compound: sAβ42: soluble Aβ42
apoptosis of BV2 cells, cleaved caspase-3 (caspase-3): significant apoptosis
hydrodynamic diameter, peak 1 (sAβ42 [2]; sAβ42 alone): around 3 nm
hydrodynamic diameter, peak 2 (sAβ42 [2]; sAβ42 alone): ~12 nm

Compound: Pam3CSK4
expression of Mrc1 mRNA, TLR agonists (in words) (Mrc1 mRNA in BV2 cells): significantly attenuated

oligomer alteration in fAβ42 (fAβ42 [1]): not observed
Tyndall effect of sAβ42 on addition of compound (sAβ42 [4]): much less activity than P2CSKn
shift of sAβ42 particle size to single range around 100 nm (sAβ42 [2]): did not occur
protein level of NLRP3 (in words) (NLRP3): increased
Compound: Pam2CSK4
INJ/ADJ Iba1 (Iba1): 5.79 ± 1.71
mRNA of Msr1 (in words) (Msr1 mRNA in BV2 cells; [21]): upregulated
expression of Msr1 mRNA, TLR agonists (in words) (Msr1 mRNA in BV2 cells): substantially upregulated
phagocytosis of sFITC-Aβ42, treat & wash group (BV2 cells [11]; compound 1.0 μM 6 h, washed, sFITC-Aβ42 0.5 μM 12 h): 24.0 ± 2.3%
phagocytosis of sFITC-Aβ42, normal group (BV2 cells [11]; sFITC-Aβ42 0.5 μM pretreated with compound 1.0 μM 30 min, 12 h): 49.3 ± 4.1%
mRNA of Marco (in words) (Marco mRNA in BV2 cells; [21]): upregulated
expression of Marco mRNA, TLR agonists (in words) (Marco mRNA in BV2 cells): upregulated
INJ/ADJ TS (Aβ plaque [12]): 0.85 ± 0.11
expression of Mrc1 mRNA, TLR agonists (in words) (Mrc1 mRNA in BV2 cells): significantly attenuated
MFI180 (BV2 cells [13]): 18911 ± 310
protein level of MARCO (in words) (MARCO): significant increase
phagocytosis of fFITC-Aβ42, treat & wash (BV2 cells [14]; 1.0 μM 6 h, washed, fFITC-Aβ42 0.5 μM 12 h, mean ± SD, n = 3): 43.8 ± 4.1%
increase in phagocytosis of fFITC-Aβ42, treat & wash (BV2 cells [14]; versus untreated fFITC-Aβ42): about 26%
co-location with / reshaping of FITC-Aβ42 plaque (fFITC-Aβ42): did not occur
INJ/ADJ OC (Aβ plaque [15]): 1.05 ± 0.28
protein level of MSR1 (in words) (MSR1): significant increase
MFI180 (BV2 cells [16]): 24286 ± 520
count180 (cells internalized FITC-Aβ42) (BV2 cells [16]): 89.2 ± 0.3%

Compound: sFITC-Aβ42: soluble FITC-labeled Aβ42
uptake in TLR2-knockdown BV2 cells (TLR2, BV2 cells): 12.6%
uptake in BV2-NC cells (TLR2, BV2 cells): ~ 27.3%
co-localization of TLR2 with RhoB-P2CSKn and FITC-Aβ42 (TLR2): rarely observed
degradation of intracellular FITC-Aβ42 (BV2 cells [3]): efficiently degraded
cell population with engulfed sFITC-Aβ42 (primary microglia; sFITC-Aβ42 0.5 μM alone, within about 360 min): ~ 40%
intracellular accumulation of FITC-Aβ42 (primary microglia; sFITC-Aβ42 0.5 μM ± P2CSKn 1.0 μM): extremely low
